Consider eleven compounds from ChEMBL document CHEMBL2407068, “Tropolones as lead-like natural products: the development of potent and selective histone deacetylase inhibitors” (ACS Med Chem Lett, 2013).

The term GI50 denotes the concentration that inhibits growth by half. Higher therefore signals lower sensitivity of the cells. Usually Ki stands for a dissociation constant, usually derived from enzyme kinetics or from competition with a known ligand.

Data set [1] has as its system HCT-116. The data set is described as follows: Cytotoxicity against human HCT116 cells after 72 hrs by MTS assay. It is filed as functional. Particulars: HCT-116, 72 h.
The species entered for data set [2] is Homo sapiens. The data set is described as follows: Selectivity ratio of Ki for human recombinant HDAC8 to Ki for human recombinant HDAC2.
Data set [3] has as its target T1, Protein deacetylase HDAC6 (Homo sapiens, UniProt Q9UBN7).
T1 sequence (Q9UBN7 whole entry): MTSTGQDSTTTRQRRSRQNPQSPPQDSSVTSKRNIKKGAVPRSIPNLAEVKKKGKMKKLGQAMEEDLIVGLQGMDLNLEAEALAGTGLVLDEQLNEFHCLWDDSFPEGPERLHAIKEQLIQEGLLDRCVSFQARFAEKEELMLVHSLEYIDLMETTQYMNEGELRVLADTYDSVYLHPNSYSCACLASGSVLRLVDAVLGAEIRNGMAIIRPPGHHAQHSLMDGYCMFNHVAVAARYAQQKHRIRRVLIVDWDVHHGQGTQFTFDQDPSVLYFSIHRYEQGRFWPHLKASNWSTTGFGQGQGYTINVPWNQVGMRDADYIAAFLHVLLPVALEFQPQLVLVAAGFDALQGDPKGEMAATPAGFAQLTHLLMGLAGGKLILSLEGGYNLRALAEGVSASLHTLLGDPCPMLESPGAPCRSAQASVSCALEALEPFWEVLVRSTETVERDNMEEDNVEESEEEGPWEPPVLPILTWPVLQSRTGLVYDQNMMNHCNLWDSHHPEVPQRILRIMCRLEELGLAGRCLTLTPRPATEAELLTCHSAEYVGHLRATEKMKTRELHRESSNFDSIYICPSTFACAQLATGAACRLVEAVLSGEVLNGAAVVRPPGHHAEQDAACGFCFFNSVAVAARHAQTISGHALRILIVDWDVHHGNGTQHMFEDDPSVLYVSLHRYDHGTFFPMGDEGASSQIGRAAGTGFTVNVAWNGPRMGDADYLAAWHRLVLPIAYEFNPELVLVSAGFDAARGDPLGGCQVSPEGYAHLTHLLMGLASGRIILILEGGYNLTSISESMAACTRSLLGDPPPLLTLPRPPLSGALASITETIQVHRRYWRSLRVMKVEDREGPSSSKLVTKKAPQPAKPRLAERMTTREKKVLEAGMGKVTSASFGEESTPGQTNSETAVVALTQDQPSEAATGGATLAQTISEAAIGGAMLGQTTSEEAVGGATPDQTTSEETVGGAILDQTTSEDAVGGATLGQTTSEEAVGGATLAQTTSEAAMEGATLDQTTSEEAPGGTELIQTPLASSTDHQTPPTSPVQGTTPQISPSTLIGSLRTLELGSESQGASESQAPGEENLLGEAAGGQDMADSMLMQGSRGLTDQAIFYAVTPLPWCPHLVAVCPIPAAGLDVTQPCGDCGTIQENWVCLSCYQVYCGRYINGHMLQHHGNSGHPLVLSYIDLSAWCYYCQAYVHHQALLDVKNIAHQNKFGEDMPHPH
The data set is described as follows: Inhibition of human recombinant HDAC6 by Michaelis-Menten equation analysis.

For data set [4], the species on record is Homo sapiens. Description: Selectivity ratio of Ki for human recombinant HDAC4 to Ki for human recombinant HDAC2.
Data set [5] concerns the target Histone deacetylase 1 (Homo sapiens, UniProt Q13547). The data set is described as follows: Inhibition of human recombinant HDAC1 by Michaelis-Menten equation analysis.
Data set [6] addresses Histone deacetylase 4 (Homo sapiens, UniProt P56524). The data set is described as follows: Inhibition of human recombinant HDAC4 by Michaelis-Menten equation analysis.
Data set [7] addresses Histone deacetylase 2 (Homo sapiens, UniProt Q92769). Description: Inhibition of human recombinant HDAC2 by Michaelis-Menten equation analysis.
Data set [8] concerns Jurkat. The data set is described as follows: Cytotoxicity against human Jurkat cells after 72 hrs by MTS assay. It is filed as functional. Background: Tetrazolium assays rely on reduction of a dye to a coloured formazan, in cell work by metabolically active cells.
Data set [9] concerns Liver. Description: Half life in mouse liver microsomes assessed as gluconoride formation at 0.4 ug/mL by HPLC-MS analysis in presence of UDPGA. It is filed as ADME, Microsome. The procedure, abridged:
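Mouse liver microsome incubation run for phase II conjugation, with UDPGA added. Half-life was determined, and the glucuronide conjugate was detected by mass spectrometry.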

The species named for data set [10] is Homo sapiens. The data set is described as follows: Selectivity ratio of Ki for human recombinant HDAC5 to Ki for human recombinant HDAC2.
Data set [11] is filed under the species Homo sapiens. Description: Selectivity ratio of Ki for human recombinant HDAC1 to Ki for human recombinant HDAC2.
Data set [12] concerns the target Histone deacetylase 5 (Homo sapiens, UniProt Q9UQL6). The data set is described as follows: Inhibition of human recombinant HDAC5 by Michaelis-Menten equation analysis.
For data set [13], the species on record is Homo sapiens. The data set is described as follows: Selectivity ratio of Ki for human recombinant HDAC6 to Ki for human recombinant HDAC2.
In data set [14] the test system is BXPC-3. Description: Cytotoxicity against human BxPC3 cells after 72 hrs by MTS assay. It is filed as functional. The following applies: BXPC-3, 72 h.
Data set [15] concerns HuT78. Description: Cytotoxicity against human HUT78 cells after 72 hrs by MTS assay. It is filed as functional. Particulars: HuT78, 72 h.
For data set [16], the target named is T2, Histone deacetylase 8 (Homo sapiens, UniProt Q9BY41).
T2 sequence (Q9BY41 whole entry): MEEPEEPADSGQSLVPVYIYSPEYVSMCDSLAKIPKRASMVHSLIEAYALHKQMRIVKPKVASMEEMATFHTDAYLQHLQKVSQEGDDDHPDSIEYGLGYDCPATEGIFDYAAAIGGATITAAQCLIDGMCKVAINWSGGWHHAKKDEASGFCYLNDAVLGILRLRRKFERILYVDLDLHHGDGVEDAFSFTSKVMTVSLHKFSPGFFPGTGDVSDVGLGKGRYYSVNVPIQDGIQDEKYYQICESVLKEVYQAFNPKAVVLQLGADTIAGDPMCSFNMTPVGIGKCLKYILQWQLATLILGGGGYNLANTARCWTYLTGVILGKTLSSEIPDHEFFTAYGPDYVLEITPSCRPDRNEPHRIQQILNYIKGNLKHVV
The data set is described as follows: Inhibition of human recombinant HDAC8 by Michaelis-Menten equation analysis.

Data set [17] is described as follows: Cytotoxicity against HDF after 72 hrs by MTS assay. Particulars: human, HDF cells.

Sequence of Histone deacetylase 2 (Q92769 whole entry): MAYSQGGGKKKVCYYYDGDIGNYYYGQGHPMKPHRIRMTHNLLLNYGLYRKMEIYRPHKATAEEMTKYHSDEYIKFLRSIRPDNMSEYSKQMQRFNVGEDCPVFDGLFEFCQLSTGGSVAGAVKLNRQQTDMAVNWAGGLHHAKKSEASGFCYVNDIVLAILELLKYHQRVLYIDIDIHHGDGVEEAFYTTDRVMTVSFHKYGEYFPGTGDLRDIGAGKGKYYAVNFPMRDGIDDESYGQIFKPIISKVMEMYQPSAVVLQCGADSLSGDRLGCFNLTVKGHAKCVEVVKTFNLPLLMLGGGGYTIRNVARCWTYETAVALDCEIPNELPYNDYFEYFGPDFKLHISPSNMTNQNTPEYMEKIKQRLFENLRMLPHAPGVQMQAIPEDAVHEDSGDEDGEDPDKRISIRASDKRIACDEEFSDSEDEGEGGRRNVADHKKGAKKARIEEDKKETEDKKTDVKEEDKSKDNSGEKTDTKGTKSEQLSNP
Sequence of Histone deacetylase 4 (P56524 whole entry): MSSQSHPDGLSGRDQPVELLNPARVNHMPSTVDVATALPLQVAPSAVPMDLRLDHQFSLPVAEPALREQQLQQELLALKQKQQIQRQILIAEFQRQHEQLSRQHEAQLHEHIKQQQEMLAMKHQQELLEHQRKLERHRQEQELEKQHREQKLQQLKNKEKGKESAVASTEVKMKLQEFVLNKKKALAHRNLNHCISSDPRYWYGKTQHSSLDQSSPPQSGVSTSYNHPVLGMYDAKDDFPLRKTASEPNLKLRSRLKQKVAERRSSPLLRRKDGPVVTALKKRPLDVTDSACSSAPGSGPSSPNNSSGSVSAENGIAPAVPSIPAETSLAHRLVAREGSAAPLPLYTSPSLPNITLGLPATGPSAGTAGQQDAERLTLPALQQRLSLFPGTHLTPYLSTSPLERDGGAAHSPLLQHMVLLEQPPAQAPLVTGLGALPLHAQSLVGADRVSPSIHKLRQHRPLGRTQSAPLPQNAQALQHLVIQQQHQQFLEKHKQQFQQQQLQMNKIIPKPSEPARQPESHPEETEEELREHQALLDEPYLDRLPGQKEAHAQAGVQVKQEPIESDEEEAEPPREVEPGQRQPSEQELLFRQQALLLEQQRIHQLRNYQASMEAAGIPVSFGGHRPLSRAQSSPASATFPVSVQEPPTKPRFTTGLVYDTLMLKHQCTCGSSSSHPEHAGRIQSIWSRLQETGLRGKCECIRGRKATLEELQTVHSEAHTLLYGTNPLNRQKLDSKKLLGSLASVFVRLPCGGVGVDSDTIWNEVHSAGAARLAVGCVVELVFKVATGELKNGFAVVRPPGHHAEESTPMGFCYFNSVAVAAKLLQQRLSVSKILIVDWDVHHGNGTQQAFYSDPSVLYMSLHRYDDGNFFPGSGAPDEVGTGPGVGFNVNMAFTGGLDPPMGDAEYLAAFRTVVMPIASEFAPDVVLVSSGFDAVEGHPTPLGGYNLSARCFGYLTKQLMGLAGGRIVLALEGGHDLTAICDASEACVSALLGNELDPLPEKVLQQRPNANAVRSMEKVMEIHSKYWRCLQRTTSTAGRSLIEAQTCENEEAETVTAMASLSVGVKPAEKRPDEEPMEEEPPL
Sequence of Histone deacetylase 5 (Q9UQL6 whole entry): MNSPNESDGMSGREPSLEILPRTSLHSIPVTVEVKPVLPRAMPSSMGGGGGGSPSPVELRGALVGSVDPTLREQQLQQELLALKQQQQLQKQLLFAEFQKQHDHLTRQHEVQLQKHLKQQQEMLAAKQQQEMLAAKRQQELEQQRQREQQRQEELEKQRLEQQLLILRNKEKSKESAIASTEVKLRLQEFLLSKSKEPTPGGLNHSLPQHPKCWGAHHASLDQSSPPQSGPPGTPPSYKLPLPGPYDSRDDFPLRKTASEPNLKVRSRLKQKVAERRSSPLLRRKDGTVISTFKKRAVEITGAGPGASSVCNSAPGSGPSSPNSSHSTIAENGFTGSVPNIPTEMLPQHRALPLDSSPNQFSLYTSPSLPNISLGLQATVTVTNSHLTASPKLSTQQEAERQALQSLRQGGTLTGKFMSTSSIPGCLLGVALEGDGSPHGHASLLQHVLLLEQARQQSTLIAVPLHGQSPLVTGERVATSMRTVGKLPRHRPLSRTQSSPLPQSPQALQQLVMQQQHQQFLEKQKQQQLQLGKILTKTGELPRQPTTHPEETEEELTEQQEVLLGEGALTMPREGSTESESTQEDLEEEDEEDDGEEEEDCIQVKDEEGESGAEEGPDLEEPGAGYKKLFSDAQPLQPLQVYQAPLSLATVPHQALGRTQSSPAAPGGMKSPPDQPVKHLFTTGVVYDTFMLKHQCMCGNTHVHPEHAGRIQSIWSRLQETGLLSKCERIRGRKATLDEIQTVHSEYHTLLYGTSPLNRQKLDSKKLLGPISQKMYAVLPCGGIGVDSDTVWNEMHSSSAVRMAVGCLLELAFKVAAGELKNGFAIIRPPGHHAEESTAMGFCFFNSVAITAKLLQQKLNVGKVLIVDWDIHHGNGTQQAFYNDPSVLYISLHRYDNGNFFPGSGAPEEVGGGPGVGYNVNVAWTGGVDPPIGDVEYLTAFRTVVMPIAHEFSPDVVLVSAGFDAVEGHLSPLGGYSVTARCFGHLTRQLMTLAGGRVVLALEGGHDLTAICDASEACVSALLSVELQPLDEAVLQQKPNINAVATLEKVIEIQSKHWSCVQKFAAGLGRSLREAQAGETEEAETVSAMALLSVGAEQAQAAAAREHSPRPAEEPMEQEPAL
Sequence of Histone deacetylase 1 (Q13547 whole entry): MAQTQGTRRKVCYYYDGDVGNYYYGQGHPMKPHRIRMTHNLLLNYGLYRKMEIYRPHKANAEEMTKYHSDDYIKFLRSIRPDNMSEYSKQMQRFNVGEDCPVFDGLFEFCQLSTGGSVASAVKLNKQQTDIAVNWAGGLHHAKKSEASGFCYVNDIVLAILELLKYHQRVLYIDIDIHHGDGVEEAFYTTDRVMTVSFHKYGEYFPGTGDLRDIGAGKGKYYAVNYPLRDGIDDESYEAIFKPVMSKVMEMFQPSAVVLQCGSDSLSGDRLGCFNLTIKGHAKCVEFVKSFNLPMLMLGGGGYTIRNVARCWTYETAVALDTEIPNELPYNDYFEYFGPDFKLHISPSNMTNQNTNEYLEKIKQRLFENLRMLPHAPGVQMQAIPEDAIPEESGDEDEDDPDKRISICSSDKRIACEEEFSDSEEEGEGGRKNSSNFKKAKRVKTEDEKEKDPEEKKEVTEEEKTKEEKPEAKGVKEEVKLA

In the case of `COc1ccc(-c2ccccc(O)c2=O)c(OC)c1OC`, the GI50 is 35 µM in data set [1], 1.86 µM in [8], 21 µM in [14] and 4.74 µM in data set [15]. Also, the Ratio Ki in data set [2], in data set [4], in data set [10], in data set [11] and in data set [13] was over 100 in each case. The Ki in data set [3] is over 2.5 µM; in data set [5] it was over 2.5 µM; in [6], over 20 µM; in data set [7], 0.23 nM; in [12] it was over 2.5 µM; in data set [16] it was 0.124 µM. Further, in [9], the t1/2 is over 1 h. The compound also had a GI50 at 72 h in [17] of over 100 µM.
`O=c1cc(C2CCCC2)cccc1O`: the GI50 was over 100 µM in data set [1], 6.3 µM in [8], 180 µM in [14] and 11.4 µM in data set [15]. The Ratio Ki in data set [2], in data set [4], in data set [10], in data set [11] and in [13] was over 100 each time. Moreover, the Ki was over 2.5 µM in data set [3]; over 2.5 µM in data set [5]; 0.99 µM in data set [6]; 0.04 nM in data set [7]; over 2.5 µM in data set [12]; 0.123 µM in data set [16]. Moreover, in [9], the t1/2 was over 1 h. In addition, the GI50 at 72 h in data set [17] was over 100 µM.
For `COc1ccc(OC)c(-c2cccc(O)c(=O)c2)c1`, the GI50 in data set [1] is over 100 µM; in data set [8] it was 5.89 µM; in data set [14], 34.8 µM; in [15] it was 17.1 µM. Further, the Ratio Ki in data set [2], in [4], in data set [10], in data set [11] and in data set [13] was over 100 each time. Besides, the Ki in data set [3] is over 2.5 µM; in data set [5], over 2.5 µM; in [6], 11.2 µM; in data set [7], 0.51 nM; in data set [12] it was over 2.5 µM; in data set [16], 0.266 µM. For the same compound, in [9], the t1/2 is over 1 h. In [17], the GI50 at 72 h was over 100 µM.
Take `O=c1cc(-c2ccccc2)cccc1O`: the GI50 in data set [1] came out at 53.4 µM; in data set [8], 0.67 µM; in data set [14] it was 18.5 µM; in data set [15], 4.14 µM. Further, the Ki in data set [3] is over 2.5 µM; in [5] it was over 2.5 µM; in data set [6] it was 10.9 µM; in [7] it was 0.06 nM; in data set [12], over 2.5 µM; in [16], 0.00147 µM. Besides, in [9], the t1/2 was over 1 h. In data set [17], this compound yielded a GI50 at 72 h of over 100 µM.
On to `CC(C)(C)c1cccc(O)c(=O)c1`, for which the GI50 was found to be 62.6 µM in data set [1], 4.45 µM in data set [8], 43 µM in data set [14] and 13.1 µM in data set [15]. Further, the Ratio Ki in data set [2], in [4], in [10], in data set [11] and in [13] was over 100 each time. Further, the Ki was over 2.5 µM in [3]; over 2.5 µM in data set [5]; 0.806 µM in [6]; 0.13 nM in [7]; over 2.5 µM in [12]; 0.0128 µM in data set [16]. The t1/2 in data set [9] is over 1 h. The compound also displayed a GI50 at 72 h in [17] of over 100 µM.
In the case of `COc1cccc(C(C)C)cc1=O`, the GI50 in data set [1], in data set [8], in data set [14] and in [15] was over 100 µM throughout. Moreover, the Ki is over 2.5 µM in data set [3]; over 2.5 µM in data set [5]; 11.6 µM in [6]; over 2500 nM in data set [7]; over 2.5 µM in [12]; 0.00787 µM in data set [16]. The t1/2 in data set [9] is over 1 h. The GI50 at 72 h in data set [17] is over 100 µM.
As to `CCC(C)c1cccc(O)c(=O)c1` (configuration not stated), the GI50 in [1] amounted to 26.9 µM; in data set [8], 0.59 µM; in data set [14], 104 µM; in data set [15], 3.25 µM. Also, the Ki in data set [3] was over 2.5 µM; in [5], over 2.5 µM; in data set [6] it was 6.11 µM; in data set [7], 0.22 nM; in data set [12] it was over 2.5 µM; in data set [16] it was 0.00227 µM. In addition, the t1/2 in data set [9] is over 1 h. Moreover, in [17], the GI50 at 72 h is over 100 µM.
In the case of `COc1ccc(-c2cccc(O)c(=O)c2)cc1`, the GI50 in [1] stood at 43.7 µM; in data set [8], 4.62 µM; in [14], 91.6 µM; in data set [15], 8.95 µM. Moreover, the inhibition constant (Ki) was over 2.5 µM in [3]; over 2.5 µM in data set [5]; 8.36 µM in data set [6]; 0.12 nM in data set [7]; over 2.5 µM in data set [12]; 0.00238 µM in [16]. The t1/2 in data set [9] is over 1 h. Besides, in data set [17], the GI50 at 72 h was over 100 µM.
With `CC(C)c1cccc(=O)c(O)c1` [HINOKITIOL], the GI50 in [1] is 6.92 µM; in [8] it was 1.1 µM; in data set [14], 19 µM; in data set [15], 4.99 µM. For the same compound, the Ki in data set [3] was over 2.5 µM; in data set [5], over 2.5 µM; in [6], over 20 µM; in data set [7], 15.4 nM; in data set [12] it was over 2.5 µM; in [16] it was 0.178 µM. The t1/2 in [9] was over 1 h. In [17], this compound showed a GI50 at 72 h of over 100 µM.
In the case of `O=c1c(O)ccccc1-c1ccc2ccccc2c1`, the GI50 amounted to 32.1 µM in [1], 1.15 µM in data set [8], 17.1 µM in data set [14] and 4.11 µM in [15]. Besides, the Ratio Ki in [2], in data set [4], in data set [10], in data set [11] and in data set [13] was over 100 each time. For the same compound, the inhibition constant Ki is over 2.5 µM in [3]; over 2.5 µM in data set [5]; over 20 µM in data set [6]; 0.25 nM in data set [7]; over 2.5 µM in [12]; 0.186 µM in [16]. Moreover, in [9], the t1/2 was over 1 h. Besides, the GI50 at 72 h in data set [17] stood at 93.1 µM.
As to `COc1ccc(-c2ccccc(O)c2=O)cc1`, the GI50 came to 57 µM in data set [1], 0.62 µM in [8], 35.9 µM in [14] and 2.87 µM in data set [15]. For the same compound, the Ratio Ki in data set [2], in [4], in [10], in [11] and in data set [13] was over 100 throughout. The Ki in [3] was over 2.5 µM; in [5], over 2.5 µM; in [6], over 20 µM; in data set [7], 0.81 nM; in data set [12] it was over 2.5 µM; in data set [16], 0.0838 µM. The t1/2 in data set [9] was over 1 h. This compound also returned a GI50 at 72 h in [17] of over 100 µM.
